# Screens as filed in PubChem.
# Hits are enriched below; roughly 2.9% of the tested compounds scored in any of these assays.
# Tn6 DDE FP: DD(E)-Tn6 binding inhibition, primary FP screen; P02675; Fibrin DD(E) TRITC-Tn6 fluorescence polarization displacement; inhibition, % at 8.3 µM; 370,000 compounds, 0.21% hits; AID 720509;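 active = inhibition above a per-campaign cutoff: mean of compounds within control limits plus 3 SD, cut at about 15% in these data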;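 also: 0% = median of all compound wells on the plate and 100% = blocking peptide control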
# DDE Tn7 FP inh: disrupts Tn7 cyclic peptide binding to fibrin D-Dimer-E complex. FP displacement of FITC-Tn7 peptide from fibrin DD(E); 0% = median of compound wells per plate. inhibition, % at 8.3 µM. 370,000 compounds, 0.13% hits. AID 720508;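 active = inhibition above the mean of compounds falling within the control limits plus 3 SD of them, cut at about 14% in these data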;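 also: 0% = plate median of compound wells and 100% = 10 µM Aha-Tn7 peptide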
#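 Assay system: human fibrin DD(E) protein / Input: 2 µM fibrin DD(E) / Benchmarks: high control of 10 µM Aha-Tn7 peptide / Measured by: fluorescence polarization of the labelled Tn7 tracer / Medium: Tris buffer with calcium and detergent, pH 7.8 / Timing: 10 min compound pre-incubation, 3 h probe incubation at room temperature / Repeats: one replicate per compound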
# CRFBP-R2 agonist: CRF-BP/CRF-R2 complex agonism. HEK293 CRF-R2/CRF-BP, calcium dye fluorescence (FLIPR); percent of saturating CRF peptide response. activation, % at 13.2 µM. 350,000 compounds, 0.46% hits;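 active = activation of at least 50%, plus an integration ratio under a set limit after plate pattern correction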;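 also: plate controls were neutral control wells without compound for no effect and CRF at EC100 for full effect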
# CRFBP-R2 block: blocks CRF-induced signaling of the CRF-BP/CRF-R2 complex; HEK293 CRF-R2/CRF-BP, CRF-induced calcium fluorescence; inhibition, % at 11.8 µM; 350,000 compounds, 0.59% hits;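 active = inhibition of the ligand-induced calcium signal above about 50% at the single tested concentration, limit read from the data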
# CendR NRP1 mod: NRP-1/CendR interaction modulation; 360,000 compounds, 0.85% hits; inhibition, % at 25 µM; FAM-RPARPAR peptide binding to NRP-1, fluorescence polarization; O14786;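 active = inhibition or corrected inhibition above about 18%, plus a signal ratio from 0.5 to 1.5, limit read from the data, passing the limit was not always enough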
# Target sequence (O14786 whole entry, looked up): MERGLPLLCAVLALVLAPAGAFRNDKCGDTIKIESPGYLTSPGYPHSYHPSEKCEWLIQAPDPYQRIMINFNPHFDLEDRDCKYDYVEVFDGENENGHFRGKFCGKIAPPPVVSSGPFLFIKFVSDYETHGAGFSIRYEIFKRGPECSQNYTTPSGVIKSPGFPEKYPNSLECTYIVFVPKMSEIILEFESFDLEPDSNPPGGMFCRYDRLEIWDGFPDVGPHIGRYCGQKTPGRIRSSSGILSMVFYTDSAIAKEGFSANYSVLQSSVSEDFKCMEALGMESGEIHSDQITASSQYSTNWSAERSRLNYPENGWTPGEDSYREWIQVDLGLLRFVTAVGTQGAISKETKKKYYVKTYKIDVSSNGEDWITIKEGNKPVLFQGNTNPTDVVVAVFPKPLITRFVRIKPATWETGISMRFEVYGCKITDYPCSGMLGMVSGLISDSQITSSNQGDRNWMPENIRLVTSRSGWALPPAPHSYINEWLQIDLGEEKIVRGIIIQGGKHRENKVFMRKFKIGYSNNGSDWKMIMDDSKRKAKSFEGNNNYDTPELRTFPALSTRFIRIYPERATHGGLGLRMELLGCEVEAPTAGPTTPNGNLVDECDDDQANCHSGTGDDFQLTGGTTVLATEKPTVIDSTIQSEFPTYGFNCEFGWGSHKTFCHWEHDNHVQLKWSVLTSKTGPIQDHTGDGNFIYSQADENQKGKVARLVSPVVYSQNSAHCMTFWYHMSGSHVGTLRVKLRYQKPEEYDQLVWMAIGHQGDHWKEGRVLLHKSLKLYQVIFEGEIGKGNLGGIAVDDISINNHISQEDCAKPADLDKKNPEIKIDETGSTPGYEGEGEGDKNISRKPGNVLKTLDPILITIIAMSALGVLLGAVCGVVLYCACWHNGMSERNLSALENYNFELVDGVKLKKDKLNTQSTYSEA
# proKLK7 act: activates the human kallikrein-7 zymogen. activation, % at 7 µM. 370,000 compounds, 0.9% hits. P49862. purified proKLK7, EDANS-DABCYL substrate fluorescence; 100% is mature enzyme control, 0% vehicle;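 active = activation above the mean of all tested compounds plus 3 SD, computed per campaign excluding outliers beyond control limits, cut at about 13% in these data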
# KLK7 act conf: proKLK7 activation, confirmation | shares compounds with proKLK7 act | purified proKLK7, EDANS-DABCYL substrate fluorescence; scaled: vehicle 0, mature enzyme 100 | activation, % at 7 µM | 3,200 compounds, 68% hits;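 active = activation, as change over the incubation, above the mean of all tested compounds plus 3 SD, cut at about 13% in these data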
# EDANS interfere: optically interferes with EDANS-DABCYL signal, flagging KLK7 hits. EDANS-DABCYL substrate fluorescence interference, no enzyme, 4 h; solvent 0%, active enzyme control 100%. activation, % at 7 µM. 3,200 compounds, 80% hits. shares compounds with proKLK7 act;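 active = activation above the all-compound mean plus 3 SD, ignoring values outside control-based bounds, cut at about 4.8% in these data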;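 also: value is the 4 h activation minus the activation read at time zero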
# K7 EDANS ctr: counter-screen for kallikrein-7 activators: EDANS-DABCYL interference, dose response | shares compounds with proKLK7 act | EDANS-DABCYL peptide fluorescence interference, no enzyme | EC50, µM | 250 compounds, 20% hits | AID 720493;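 active = compounds that raise the fluorescence signal in this interference counterscreen, with EC50 at or below 10 µM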;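 also: intact quenched peptide substrate alone read at 355 nm excitation and 520 nm emission; signal is fluorescence gain from T0 to T4 after four hours at room temperature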
# * marks the source's active call; other numbers are inactive results; / = not tested or not shown.
SMILES,Tn6 DDE FP,DDE Tn7 FP inh,CRFBP-R2 agonist,CRFBP-R2 block,CendR NRP1 mod,proKLK7 act,KLK7 act conf,EDANS interfere,others
COc1ccccc1N=c1oc2cc(O)ccc2cc1C(N)=O,3,1,19,2,-47,39*,18*,23*,
O=C(CNC(=O)c1ccccc1)NCC(=O)OCC(=O)c1ccc(F)cc1,-5,4,0,11,-4,0,/,/,
CN1CCN(NC(=O)c2cc(-c3ccc(Cl)s3)nc3ccccc23)CC1,-5,2,-1,-10,-3,26*,-33,-24,
CCCc1cc(=O)oc2cc(OC(=O)CN3C(=O)NC4(CCCC4)C3=O)ccc12,-4,5,3,20,3,62*,224*,193*,
CN(C)CCCNC(=O)C[C@H]1C[C@H](C(=O)N2CCOCC2)[C@@]2(C)c3[nH]c4cc(-c5ccco5)ccc4c3CCN2C1=O,-9,-6,5,-2,-14,54*,56*,57*,
CC(C)(C)N(NC(=O)Nc1cccc(F)c1)C(=O)c1ccccc1Cl,3,0,/,/,/,0,/,/,
O=C(NC1CCCCN(Cc2ccc(Cl)cc2)C1=O)c1ccccc1-c1ccc(Cl)c(Cl)c1 (stereo not drawn),-2,-1,/,/,/,0,/,/,
N#Cc1c(N)n(CCOC(=O)c2cccc([N+](=O)[O-])c2)c2nc3ccccc3nc12,-1,-7,0,12,1,83*,91*,88*,
CCCCc1cc(=O)oc2cc(O)ccc12,-5,-3,4,6,0,56*,79*,78*,
COc1cc(-n2c(C)nc3cc(C(=O)N4CCCCC4)ccc32)cc(OC)c1OC,3,1,/,/,/,0,/,/,
C=CCOC(=O)N[C@H](c1ccc(-c2ccccc2)cc1)[C@H](C)/C=C/CC(=O)OC,-5,-3,/,/,/,1,/,/,
COC(=O)Cc1c(C)c2ccc(OC(C)C)cc2oc1=O,1,-11,-4,7,13,8,/,/,
O=c1oc2cc(O)ccc2cc1S(=O)(=O)c1ccccc1,0,-4,20,-7,4,38*,73*,67*,
O=C1C=C(c2ccccc2)C[C@@H](c2ccc(Cl)cc2)C1,-7,2,4,-1,-30,1,/,/,
COc1ccc(CNC(=O)COC(=O)c2cc(-c3cccs3)nc3ccccc23)cc1OC,-7,-12,-1,31,2,15*,-3,0,
COc1cc2c(cc1OC)C(c1ccccc1)N(C(=O)c1ccco1)CC2 (stereo not drawn),-1,12,-8,22,5,-1,/,/,
COC(=O)Cc1c(C)c2ccc(OC(=O)c3ccco3)cc2oc1=O,6,-3,0,10,2,439*,736*,741*,
COc1ccc2c(=O)c(-c3ccc(OC)c(OC)c3)coc2c1,-5,4,-2,3,-3,0,/,/,
Cc1cc(C(=O)Cn2ncc(Cl)c(Cl)c2=O)c(C)n1CC(F)(F)F,-5,-5,-3,-16,-6,0,/,/,
O=C(Nc1ccc(F)cc1F)c1cc(-c2ccc(Cl)cc2)nc2ccccc12,0,-1,/,/,/,0,/,/,
Cc1nc2c(C)cccc2c2c1CCN2c1ccccc1F,-4,9,1,25,0,157*,61*,69*,
COc1cc(/C=C2/NC(=O)N(CC(=O)Nc3cccc(C)c3)C2=O)ccc1OCC(N)=O,9,-11,-1,-11,-10,146*,50*,54*,
CCC(=O)Oc1ccc2c(c1)OC1(OC(C)=O)OC(C)CC1=C2C (stereo not drawn),-4,3,0,4,10,297*,610*,615*,
CN(Cc1ccccc1)S(=O)(=O)c1cccc(C(=O)OCC2CCCCC2)c1,4,-3,/,/,/,0,/,/,
COc1cccc2c(=O)cn[nH]c12,1,6,0,-15,10,84*,66*,64*,
SMILES,Tn6 DDE FP,DDE Tn7 FP inh,CRFBP-R2 agonist,CRFBP-R2 block,CendR NRP1 mod,proKLK7 act,KLK7 act conf,EDANS interfere,others
Cc1ccc(-c2cc(C(=O)NN3CCOCC3)c3cc(Br)ccc3n2)o1,9,-2,-1,-11,-22,52*,-185,-137,
COCc1cn(-c2ccc3c(c2)[C@]2(CC(=O)N(C)C2c2ccccc2)C(=O)N3CC(C)C)nn1 (stereo partly drawn),0,-3,/,/,/,0,/,/,
C/C(=N/O)c1ccccn1,5,7,-1,8,1,0,/,/,
Cc1cc(C(=O)COc2ccc3ccc(=O)oc3c2)c(C)n1Cc1cccs1,-12,1,0,13,-12,78*,73*,89*,
CCNC(=O)N(C)[C@H]1C[C@H]2c3[nH]c4cccc(-c5ccc6c(c5)OCO6)c4c3CCN2C[C@H]1[C@H](C)O,12,4,/,/,/,-1,/,/,
CCOc1ccc(C2CC(c3ccc(OC)c(OC)c3)n3nc(N)nc3N2)cc1 (stereo not drawn),13,4,0,1,8,0,/,/,
CC(C)N1Cc2nnn(Cc3ccccc3)c2-c2cc(N3CCCC3)ccc2S1(=O)=O,0,-3,/,/,/,-4,/,/,
Cc1cc(-c2nc3cccnc3s2)ccc1NS(=O)(=O)c1cccs1,-2,3,2,25,-10,71*,66*,57*,
O=C(Nc1ccc2c(c1)OCO2)O[C@@H]1CC[C@@]23CCCN2C(=O)CCC[C@H]3C1,1,6,/,/,/,/,/,/,
COc1cccc(C(=O)Nc2cc3c(cc2N2CCCC2)n(C)c(=O)n3C)c1,-3,-6,-2,31,-3,1,/,/,
CCC(NC(=O)OCc1ccccc1)C(=O)Oc1ccc2ccc(=O)oc2c1 (stereo not drawn),5,-3,-1,-4,2,75*,434*,455*,
O=C(CN1CCN(Cc2ccccc2)CC1)N/N=C\c1ccccc1[N+](=O)[O-],0,7,/,/,/,0,/,/,
O=C(Nc1ccc(C(F)(F)F)cc1)OC1CC2CC1[C@H]1CCCCN1[C@H]2Cc1ccccc1 (stereo partly drawn),-7,-1,/,/,/,0,/,/,
O=S1(=O)c2c(cccc2N2CCSCC2)Oc2ccccc2CN1Cc1cn(Cc2ccccc2C(F)(F)F)nn1,-8,-10,/,/,/,-5,/,/,
